Assay results from ChEMBL document CHEMBL5724801, “EUbOPEN Chemogenomics Library - Multiplex” (2024).
“And” between values parts separate entries of the source, which are not always exact repeats. Equal values may be shown once.

Test system: U2OS
Test: Multiplex assay against U2OS
Format: toxicity, cell-based
Conditions: human
Procedure, shortened: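 Phenotypes for tubulin, mitochondrial mass and membrane permeability are expressed as per cents of healthy-nucleus cells. Cells were stained live at seeding with Hoechst33342, BioTracker Green Microtubule Cytoskeleton Dye, MitoTracker Red and Annexin V Alexa Fluor 680, then imaged after compound addition on a CQ1 microscope at 37°C and 5% CO2. Machine-learning gating in CellPathfinder separated Hoechst high-intensity objects from normal cells, divided normal cells by nuclear state (healthy, pyknosed, fragmented) and divided pyknosed cells into mitotic or apoptotic.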

[1] = 12 h, 1 µM, compound concentration 1 uM
[2] = 12 h, 10 µM, compound concentration 10 uM
[3] = 24 h, 1 µM, compound concentration 1 uM
[4] = 24 h, 10 µM, compound concentration 10 uM
[5] = 48 h, 1 µM, compound concentration 1 uM
[6] = 48 h, 10 µM, compound concentration 10 uM

## N#Cc1c(N)nc(SCc2csc(-c3ccc(Cl)cc3)n2)c(C#N)c1-c1ccc(OCCO)cc1 [CAPADENOSON]
[1]
  Population Apoptotic (%): 78% and 80%
  Population Fragmented Nuclei (%): 25% and 18%
  Population Healthy Nuclei (%): 65% and 75%
  Population Hoechst High Intensity Objects (%): 5% and 1%
  Population Membrane Permeable-Phenotype (%): 14% and 5%
  Population Mitochondria Different-Phenotype (%): 4% and 2%
  Population Mitotic Cells (%): 21% and 20%
  Population Normal (%): 94% and 98%
  Population Pyknosed Nuclei (%): 8% and 6%
  Population Tubulin-Different-Phenotype (%): 10% and 1%
  Total Cell Count: 236 and 150
[2]
  Population Apoptotic (%): 64% and 68%
  Population Fragmented Nuclei (%): 35% and 24%
  Population Healthy Nuclei (%): 40% and 56%
  Population Hoechst High Intensity Objects (%): 5% and 0%
  Population Membrane Permeable-Phenotype (%): 70% and 49%
  Population Mitochondria Different-Phenotype (%): 37% and 61%
  Population Mitotic Cells (%): 35% and 31%
  Population Normal (%): 94% and 99%
  Population Pyknosed Nuclei (%): 24% and 18%
  Population Tubulin-Different-Phenotype (%): 65% and 70%
  Total Cell Count: 255 and 102
[3]
  Population Apoptotic (%): 87% and 61%
  Population Fragmented Nuclei (%): 23% and 16%
  Population Healthy Nuclei (%): 64% and 71%
  Population Hoechst High Intensity Objects (%): 3% and 0%
  Population Membrane Permeable-Phenotype (%): 9% and 5%
  Population Mitochondria Different-Phenotype (%): 4% and 2%
  Population Normal (%): 96% and 99%
  Population Pyknosed Nuclei (%): 12%
  Population Tubulin-Different-Phenotype (%): 6% and 2%
  Total Cell Count: 263 and 176
[4]
  Population Apoptotic (%): 71% and 69%
  Population Fragmented Nuclei (%): 36% and 25%
  Population Healthy Nuclei (%): 37% and 49%
  Population Hoechst High Intensity Objects (%): 5% and 2%
  Population Membrane Permeable-Phenotype (%): 47% and 34%
  Population Mitochondria Different-Phenotype (%): 38% and 58%
  Population Mitotic Cells (%): 28% and 30%
  Population Normal (%): 94% and 97%
  Population Pyknosed Nuclei (%): 26% and 24%
  Population Tubulin-Different-Phenotype (%): 47% and 60%
  Total Cell Count: 253 and 95
[5]
  Population Apoptotic (%): 80% and 84%
  Population Fragmented Nuclei (%): 23% and 12%
  Population Healthy Nuclei (%): 67% and 79%
  Population Hoechst High Intensity Objects (%): 3% and 0%
  Population Membrane Permeable-Phenotype (%): 9% and 6%
  Population Mitochondria Different-Phenotype (%): 6% and 3%
  Population Mitotic Cells (%): 20% and 15%
  Population Normal (%): 96% and 99%
  Population Pyknosed Nuclei (%): 8%
  Population Tubulin-Different-Phenotype (%): 6% and 5%
  Total Cell Count: 355 and 220
[6]
  Population Apoptotic (%): 86% and 66%
  Population Fragmented Nuclei (%): 44% and 30%
  Population Healthy Nuclei (%): 30% and 49%
  Population Hoechst High Intensity Objects (%): 5% and 4%
  Population Membrane Permeable-Phenotype (%): 46% and 45%
  Population Mitochondria Different-Phenotype (%): 31% and 45%
  Population Mitotic Cells (%): 13% and 33%
  Population Normal (%): 94% and 95%
  Population Pyknosed Nuclei (%): 25% and 20%
  Population Tubulin-Different-Phenotype (%): 37% and 50%
  Total Cell Count: 285 and 109

## C[C@H]1[C@H]2CC[C@H]3[C@@H]4CC=C5C[C@@H](N(C)C)CC[C@]5(C)[C@H]4CC[C@]23CN1C [CONESSINE]
[1]
  Population Apoptotic (%): 80% and 58%
  Population Fragmented Nuclei (%): 23% and 16%
  Population Healthy Nuclei (%): 70% and 73%
  Population Hoechst High Intensity Objects (%): 2% and 1%
  Population Membrane Permeable-Phenotype (%): 5%
  Population Mitochondria Different-Phenotype (%): 1% and 2%
  Population Mitotic Cells (%): 20% and 41%
  Population Normal (%): 97% and 98%
  Population Pyknosed Nuclei (%): 6% and 9%
  Population Tubulin-Different-Phenotype (%): 2% and 3%
  Total Cell Count: 248 and 124
[2]
  Population Apoptotic (%): 55% and 100%
  Population Fragmented Nuclei (%): 19% and 17%
  Population Healthy Nuclei (%): 71% and 68%
  Population Hoechst High Intensity Objects (%): 2% and 0%
  Population Membrane Permeable-Phenotype (%): 5% and 8%
  Population Mitochondria Different-Phenotype (%): 0% and 5%
  Population Normal (%): 97% and 99%
  Population Pyknosed Nuclei (%): 8% and 13%
  Population Tubulin-Different-Phenotype (%): 1% and 6%
  Total Cell Count: 237 and 107
[3]
  Population Apoptotic (%): 90% and 100%
  Population Fragmented Nuclei (%): 18% and 11%
  Population Healthy Nuclei (%): 74% and 81%
  Population Hoechst High Intensity Objects (%): 2% and 1%
  Population Membrane Permeable-Phenotype (%): 6% and 8%
  Population Mitochondria Different-Phenotype (%): 1% and 5%
  Population Mitotic Cells (%): 9% and 0%
  Population Normal (%): 97% and 98%
  Population Pyknosed Nuclei (%): 7%
  Population Tubulin-Different-Phenotype (%): 3% and 7%
  Total Cell Count: 307 and 153
[4]
  Population Apoptotic (%): 65% and 100%
  Population Fragmented Nuclei (%): 20% and 19%
  Population Healthy Nuclei (%): 71%
  Population Hoechst High Intensity Objects (%): 2% and 4%
  Population Membrane Permeable-Phenotype (%): 2% and 10%
  Population Mitochondria Different-Phenotype (%): 0% and 4%
  Population Normal (%): 97% and 95%
  Population Pyknosed Nuclei (%): 7% and 8%
  Population Tubulin-Different-Phenotype (%): 1% and 9%
  Total Cell Count: 265 and 134
[5]
  Population Apoptotic (%): 83% and 86%
  Population Fragmented Nuclei (%): 16%
  Population Healthy Nuclei (%): 79% and 73%
  Population Hoechst High Intensity Objects (%): 2%
  Population Membrane Permeable-Phenotype (%): 4%
  Population Mitochondria Different-Phenotype (%): 2% and 0%
  Population Mitotic Cells (%): 16% and 13%
  Population Normal (%): 97%
  Population Pyknosed Nuclei (%): 4% and 9%
  Population Tubulin-Different-Phenotype (%): 1% and 2%
  Total Cell Count: 430 and 227
[6]
  Population Apoptotic (%): 89% and 85%
  Population Fragmented Nuclei (%): 19% and 15%
  Population Healthy Nuclei (%): 73% and 72%
  Population Hoechst High Intensity Objects (%): 1% and 6%
  Population Membrane Permeable-Phenotype (%): 4% and 9%
  Population Mitochondria Different-Phenotype (%): 2% and 5%
  Population Mitotic Cells (%): 10% and 15%
  Population Normal (%): 98% and 93%
  Population Pyknosed Nuclei (%): 7% and 12%
  Population Tubulin-Different-Phenotype (%): 3% and 6%
  Total Cell Count: 370 and 175

## CCn1cnc2c(-c3ccc(F)c(-c4ccc(S(=O)(=O)CC)cc4OC)c3)cnnc21 [DARIGABAT]
[1]
  Population Apoptotic (%): 18.37% and 38.1%
  Population Fragmented Nuclei (%): 2.41% and 2.26%
  Population Healthy Nuclei (%): 84.49% and 81.95%
  Population Hoechst High Intensity Objects (%): 0%
  Population Membrane Permeable-Phenotype (%): 0.95% and 3.67%
  Population Mitochondria Different-Phenotype (%): 0% and 6.42%
  Population Mitotic Cells (%): 81.63% and 61.9%
  Population Normal (%): 100%
  Population Pyknosed Nuclei (%): 13.1% and 15.79%
  Population Tubulin-Different-Phenotype (%): 1.58% and 0.92%
  Total Cell Count: 374 and 133
[2]
  Population Apoptotic (%): 35.44% and 27.5%
  Population Fragmented Nuclei (%): 2.35% and 3.87%
  Population Healthy Nuclei (%): 74.41% and 70.32%
  Population Hoechst High Intensity Objects (%): 0% and 0.64%
  Population Membrane Permeable-Phenotype (%): 3.95% and 3.67%
  Population Mitotic Cells (%): 64.56% and 72.5%
  Population Normal (%): 100% and 99.36%
  Population Pyknosed Nuclei (%): 25.81%
  Total Cell Count: 340 and 156
[3]
  Population Apoptotic (%): 28.12% and 48%
  Population Fragmented Nuclei (%): 1.34% and 1.64%
  Population Healthy Nuclei (%): 86.42% and 84.7%
  Population Hoechst High Intensity Objects (%): 0%
  Population Membrane Permeable-Phenotype (%): 0.66% and 4.52%
  Population Mitochondria Different-Phenotype (%): 0% and 1.94%
  Population Mitotic Cells (%): 71.88% and 52%
  Population Normal (%): 100%
  Population Pyknosed Nuclei (%): 12.24% and 13.66%
  Population Tubulin-Different-Phenotype (%): 2.21% and 0%
  Total Cell Count: 523 and 183
[4]
  Population Apoptotic (%): 49.55% and 36%
  Population Fragmented Nuclei (%): 3.86% and 1.2%
  Population Healthy Nuclei (%): 67.61% and 68.67%
  Population Hoechst High Intensity Objects (%): 0%
  Population Membrane Permeable-Phenotype (%): 3.04% and 5.26%
  Population Mitotic Cells (%): 50.45% and 64%
  Population Normal (%): 100%
  Population Pyknosed Nuclei (%): 28.53% and 30.12%
  Population Tubulin-Different-Phenotype (%): 11.79% and 2.63%
  Total Cell Count: 389 and 166
[5]
  Population Apoptotic (%): 49.52% and 51.28%
  Population Fragmented Nuclei (%): 5.85% and 2.9%
  Population Healthy Nuclei (%): 81.07% and 82.97%
  Population Hoechst High Intensity Objects (%): 0%
  Population Membrane Permeable-Phenotype (%): 0.61% and 2.62%
  Population Mitochondria Different-Phenotype (%): 0% and 3.49%
  Population Mitotic Cells (%): 50.48% and 48.72%
  Population Normal (%): 100%
  Population Pyknosed Nuclei (%): 13.08% and 14.13%
  Population Tubulin-Different-Phenotype (%): 1.84% and 0.87%
  Total Cell Count: 803 and 276
[6]
  Population Apoptotic (%): 64.56% and 67.12%
  Population Fragmented Nuclei (%): 3.84% and 5.23%
  Population Healthy Nuclei (%): 52.88% and 47.06%
  Population Hoechst High Intensity Objects (%): 0%
  Population Membrane Permeable-Phenotype (%): 7.25% and 11.11%
  Population Mitotic Cells (%): 35.44% and 32.88%
  Population Normal (%): 100%
  Population Pyknosed Nuclei (%): 43.29% and 47.71%
  Population Tubulin-Different-Phenotype (%): 24.87% and 11.11%
  Total Cell Count: 365 and 153
